The subject of one assay is HCT-116. In words: Cytotoxicity against human HCT116 cells after 4 days. In kind it is functional, cell-based. Particulars: HCT-116, 96 h. An outline of the steps: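 Single-cell suspension of HCT116 cells seeded at 2 × 10^3 cells/well onto serially diluted test compounds, cultured 4 days. Growth read with a cell counting kit. IC50 taken as the concentration giving 50% growth inhibition versus untreated control.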

In another assay the test system is QG-56. In words: Cytotoxicity against human QG56 cells after 4 days. In kind it is functional, cell-based. The settings on record: QG-56, 96 h.

Molecules are shown by their SMILES.

By IC50 is commonly meant the concentration needed to halve the response being measured. A high value points to a need for much substance.

In the case of `C/C=C(/C)C(=O)OC[C@H]1C2=C(C[C@H]3[C@H]4c5c(OC(C)=O)c(OC)c(C)c(OC(C)=O)c5[C@H](OC(C)=O)[C@@H]([C@H](C#N)N13)N4C)C(=O)C(C)=C(OC)C2=O`, the IC50 is 630 nM in the assay with HCT-116 and 1600 nM in the assay on QG-56.
For the compound `C/C=C(/C)C(=O)OC[C@H]1c2c(c(OC(C)=O)c(C)c(OC)c2OC(C)=O)C[C@H]2[C@H]3C4=C(C[C@@H]([C@H](C#N)N12)N3C)C(=O)C(C)=C(OC)C4=O`, the results for the IC50 in the assay with HCT-116 and with QG-56 were 1.9 nM and 3.9 nM, respectively.
Regarding `C/C=C(/C)C(=O)OC[C@H]1C2=C(C[C@H]3[C@H]4c5c(O)c(OC)c(C)c(O)c5C(=O)[C@@H]([C@H](C#N)N13)N4C)C(=O)C(C)=C(OC)C2=O` [RENIERAMYCIN Q], the figures for the IC50 with HCT-116 and in the assay with QG-56 were 59 nM and 71 nM, respectively.
Taken in the same sequence, the figures for `C/C=C(/C)C(=O)OC[C@H]1C2=C(C[C@H]3[C@H]4C5=C(C[C@@H]([C@H](C#N)N13)N4C)C(=O)C(C)=C(OC)C5=O)C(=O)C(C)=C(O)C2=O` [RENIERAMYCIN S] were 15 nM and 26 nM.
Turning to `C/C=C(/C)C(=O)OC[C@H]1C2=C(C[C@H]3[C@H]4C5=C(C(=O)C(C)=C(OC)C5=O)[C@H](OC)[C@@H]([C@H](C#N)N13)N4C)C(=O)C(C)=C(OC)C2=O` [RENIERAMYCIN R], the results for the IC50 in the assay on HCT-116 and in the assay with QG-56 were 23 nM and 29 nM, respectively.
With `C/C=C(/C)C(=O)OC[C@H]1c2c(c(OC(C)=O)c(C)c(OC)c2OC(C)=O)C[C@H]2[C@H]3c4c(c(OC(C)=O)c(C)c(OC)c4OC(C)=O)C[C@@H]([C@H](C#N)N12)N3C`, the results for the IC50 with HCT-116 and with QG-56 were 3 nM and 7.9 nM, respectively.
Regarding `C/C=C(/C)C(=O)OC[C@H]1C2=C(C[C@H]3[C@H]4C5=C(C(=O)C(C)=C(OC)C5=O)[C@H](OC(C)=O)[C@@H]([C@H](C#N)N13)N4C)C(=O)C(C)=C(OC)C2=O`, the IC50 in the assay on HCT-116 was found to be 120 nM; in the assay on QG-56 it was 300 nM.

For the origin of these results see ChEMBL document CHEMBL1151234, “Chemistry of renieramycins. Part 5. Structure elucidation of renieramycin-type derivatives O, Q, R, and S from thai marine sponge Xestospongia species pretreated with potassium cyanide” (J Nat Prod, 2004).
